Source: PubChem BioAssay
SUMO1-SIM PPI – alters human SUMO1 binding to SIM partners. SUMO1 binding to a labelled peptide, TR-FRET, 1 h. inhibition, % at 20 µM. AID 602429. actives 0.33% (n = 360,000); in the data active = inhibition above about 37%
Target sequence (P63165 whole entry, looked up): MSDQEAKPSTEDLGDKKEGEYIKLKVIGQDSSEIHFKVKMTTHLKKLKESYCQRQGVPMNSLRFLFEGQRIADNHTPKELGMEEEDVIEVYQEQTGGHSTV
Rpn11 block – Rpn11 (human) deubiquitinase inhibition; inhibition, % at 20 µM; human 26S proteasome, Ub4-pepOG fluorescence polarization; 20S core pre-blocked with epoxomicin; AID 588493; O00487; actives 0.59% (n = 360,000);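 active = inhibition at 20 µM, scaled to each plate's controls, above about 33%, limit read from the data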
Target sequence (O00487 whole entry, looked up): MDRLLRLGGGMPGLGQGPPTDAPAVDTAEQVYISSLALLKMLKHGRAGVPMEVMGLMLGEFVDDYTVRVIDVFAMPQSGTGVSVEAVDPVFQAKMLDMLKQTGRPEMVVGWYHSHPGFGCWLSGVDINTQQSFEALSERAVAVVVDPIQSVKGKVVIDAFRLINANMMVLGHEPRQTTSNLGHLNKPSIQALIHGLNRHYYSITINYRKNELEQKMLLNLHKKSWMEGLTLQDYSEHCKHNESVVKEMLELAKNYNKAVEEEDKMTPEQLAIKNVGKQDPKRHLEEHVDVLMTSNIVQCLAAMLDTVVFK
STEP inh – STEP (human) phosphatase inhibition. P54829. recombinant STEP, OMFP fluorogenic substrate, fluorescence. inhibition, % at 20 µM. actives 0.25% (n = 360,000);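 active = inhibition at 20 µM, scaled per plate between control wells, above about 37%, limit read from the data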
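material = STEP tyrosine phosphatase | reagent = fluorogenic phosphatase substrate OMFP at 25 µM final | doses = single compound dose of 20 µM, 1% DMSO final | schedule = 20 min reaction, room temperature, in the dark | measured by = fluorescence, 480/540 nm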
LMPTP block – LMPTP (human) inhibition; P24666; recombinant LMPTP-A, OMFP fluorogenic substrate, fluorescence intensity; inhibition, % at 20 µM; actives 0.22% (n = 360,000); AID 651560;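 active = compounds that cut the enzyme signal by at least half of the control window in the single-dose screen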
Target sequence (P24666 whole entry, looked up): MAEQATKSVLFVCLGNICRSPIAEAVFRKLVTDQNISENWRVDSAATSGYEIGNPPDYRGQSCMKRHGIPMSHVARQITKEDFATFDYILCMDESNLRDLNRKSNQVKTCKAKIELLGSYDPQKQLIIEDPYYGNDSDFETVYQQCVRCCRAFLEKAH
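Buffer or medium: Bis-Tris pH 6.0, DTT, detergent; Assay system: LMPTP-A enzyme; Quantity: 0.625 nM enzyme; Detection: endpoint fluorescence intensity; Times: 50 min dark incubation at room temperature; Controls: substrate-only low control, DMSO enzyme-plus-substrate high control; Doses: single 20 µM dose; Read-out: percent inhibition versus substrate-only and uninhibited controls; Reagent: 400 µM OMFP.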
Scp1 inh – inhibitors of human Scp-1 phosphatase; actives 0.88% (n = 340,000); Recombinant Scp1, phosphopeptide, malachite green phosphate absorbance; inhibition, % at 20 µM; Q9GZU7;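 active = inhibition above about 50% at 20 µM, limit read from the data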
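Test system: SCP-1 phosphatase catalytic domain, residues 76-261; measured by: colorimetric phosphate reagent with accelerator and stabiliser, absorbance at 630 nm; timing: enzyme reaction 45 min at room temperature, colour 5 min, stabilisation 30 min; also added: Phosphorylated 17-residue peptide substrate; compound dosing: one concentration, 20 µM, with 1.0% DMSO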
DNMT1 block – blocks human DNA methyltransferase DNMT1; P26358; DNMT1 molecular beacon, Hinp1I cleavage, fluorescence; inhibition (reported as % activation of signal), % at 10 µM; actives 0.83% (n = 360,000); AID 588458; in the data active = inhibition above about 50%
Scp-1 conf – confirmation of human Scp-1 phosphatase inhibitors; shares compounds with Scp1 inh; recombinant SCP-1 catalytic domain, phosphate release, malachite green absorbance; inhibition, % at 20 µM; actives 61% (n = 2,500);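 active = inhibition of at least 30% at 20 µM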
Scp-1 MG ctr – colorimetric interference in Scp-1 counter-screen | shares compounds with Scp1 inh | Colorimetric interference counterscreen, malachite green absorbance 630 nm | apparent inhibition (interference), % at 20 µM | 2,500 tested, under 10 active;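 active = inhibition of at least 30% at 20 µM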;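 also: compounds added after enzyme reaction finished so only phosphate colour detection is probed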
Scp1 DSF – binds human Scp-1, shifting its melting temperature; actives 25% (n = 1,500); shares compounds with Scp1 inh; AID 540329; thermal shift relative to vanadate control, % at 40 µM; Recombinant SCP1, Sypro Orange thermal shift Tm;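 active = substances whose mean melting-temperature shift, as a percentage of the reference inhibitor's shift, reaches about 5.3%, limit read from the data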
DNMT1 inh conf – confirmation of human DNMT1 inhibitors; shares compounds with DNMT1 block; DNMT1 molecular beacon HinP1I cleavage, fluorescence; inhibition, % at 10 µM; actives 8% (n = 2,300); AID 602385;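 active = average inhibition of at least 30% in the single-concentration confirmation test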
DNMT1 interf – shows spectral interference in the DNMT1 beacon assay | shares compounds with DNMT1 block | DNMT1 molecular beacon spectral interference counterscreen, fluorescence 485/520 | activation (fluorescence interference), % at 10 µM | actives 1% (n = 2,300);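 active = activation of at least 30% at 10 µM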;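 also: DNMT1 catalytic domain with a HinP1I cleavage step and a FAM/dabcyl DNA beacon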
Rpn11 confirm – confirmation of human proteasome Rpn11 inhibitors | actives 29% (n = 1,900) | shares compounds with Rpn11 block | inhibition, % at 20 µM | purified human 26S proteasome, Ub4-pepOG fluorescence polarization; proteasome pretreated with epoxomicin
MMP-2 counter – MMP-2 (human) inhibition counter-screen; shares compounds with Rpn11 block; inhibition, % at 20 µM; recombinant MMP-2, FRET peptide cleavage fluorescence; AID 602330; actives 4% (n = 1,900);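 also: human MMP-2 activated beforehand with APMA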
Thrombin inh – blocks bovine thrombin, flagging nonselective RPN11 hits. shares compounds with Rpn11 block. inhibition, % at 20 µM. AID 602333. actives 13% (n = 1,900). bovine thrombin cleavage of Ub4-pepOG, fluorescence polarization;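 active = mean inhibition at least 40% at 20 µM, or signal 3 deviations below plate average, so some actives read negative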
STEP conf – confirmation of human STEP phosphatase inhibitors. shares compounds with STEP inh. recombinant STEP, OMFP fluorogenic substrate, fluorescence. inhibition, % at 20 µM. actives 32% (n = 520). AID 623866; call rule not given here
Large screens that a line does not name were inactive (follow-up assays come after a bar, where shown). A selection: hits, their analogues and other compounds. The true share with any hit is near 2.3%. Rule as the data show it, unless noted: active = inhibition above about 40%; inactive = the rest.

O=C(O)c1ccc(COc2ccccc2C=C2C(=O)c3ccccc3C2=O)cc1	Rpn11 block 46, Scp1 inh 68 | Scp-1 conf 69 | Scp-1 MG ctr inactive | Scp1 DSF 8.2 | Rpn11 confirm 66 | MMP-2 counter inactive | Thrombin inh inactive
OC1CCC2CN3CCc4c([nH]c5ccccc45)C3CC2C1 (stereo unspecified)	none (no result: Scp1 inh)
O=C(O)c1ccc2c(c1)C(=O)N(c1cccc(-c3nc4ccccc4s3)c1)C2=O	STEP inh 81.3, Scp1 inh 93.2 | Scp-1 conf 85.5 | Scp-1 MG ctr inactive | Scp1 DSF 5.4 | STEP conf 47.0
N#C/C(=C\c1ccc(OCCN2CCOCC2)cc1)C(=O)Nc1ccc(S(N)(=O)=O)cc1	none
CCn1c(=S)sc2c(=O)n(CC(=O)Nc3ccccc3C(F)(F)F)c(C)nc21	STEP inh 87, LMPTP block 67, Scp1 inh 68 | Scp-1 conf inactive | Scp-1 MG ctr inactive | STEP conf inactive
COc1cc(/C=C(\C#N)C(=O)Nc2cccc(C(=O)O)c2)ccc1OCc1ccc(C)cc1	STEP inh 61, Scp1 inh 86 | Scp-1 conf 72 | Scp-1 MG ctr inactive | Scp1 DSF inactive | STEP conf inactive
O=C(N/N=C/C=C/c1ccccc1)c1cc2c(ccc3ccccc32)o1	Rpn11 block 99.2, STEP inh 65.6, LMPTP block 62.5, Scp1 inh 102.4, DNMT1 block 94.1 | Scp-1 conf 81.1 | Scp-1 MG ctr inactive | Scp1 DSF inactive | DNMT1 inh conf inactive | DNMT1 interf inactive | Rpn11 confirm inactive | MMP-2 counter inactive | Thrombin inh inactive | STEP conf inactive
O=C(C[n+]1cccc(C(=O)Nc2ccccc2)c1)c1ccc(Cl)cc1	none (no result: Rpn11 block, STEP inh, Scp1 inh, DNMT1 block)
CCc1occc(=O)c1Oc1cc(NN2CCCCC2)c([N+](=O)[O-])cc1[N+](=O)[O-]	none
CN(/N=C/c1ccc(-c2ccc([N+](=O)[O-])cc2)o1)c1ccccc1	none (not shown: Rpn11 block)
Cn1c(C2CCCCC2)nc2ccccc21	none
O=C(N/N=C/c1ccccc1F)c1cc2c(ccc3ccccc32)o1	Rpn11 block 149.4, STEP inh 96.8, Scp1 inh 103.0, DNMT1 block 81.9 | Scp-1 conf 67.2 | Scp-1 MG ctr inactive | Scp1 DSF inactive | DNMT1 inh conf inactive | DNMT1 interf inactive | Rpn11 confirm 99.0 | MMP-2 counter inactive | Thrombin inh inactive | STEP conf inactive
COc1cccc2cc(C(=O)N3CC(C)OC(C)C3)c(=O)oc12 (stereo unspecified)	none
CCOc1ccc(C(C)=O)cc1CSc1nc2nc(C)cc(C)n2n1	none
NC(=O)CCC(NS(=O)(=O)c1ccc(Cl)cc1)C(=O)NCc1ccc(Cl)cc1 (stereo unspecified)	none | Scp-1 conf inactive | Scp-1 MG ctr inactive
Nc1nc(SCc2ccc(Cl)cc2Cl)nc2nc3c(cc12)CCCC3	Rpn11 block 42, Scp1 inh 97, DNMT1 block 90 | Scp-1 conf 76 | Scp-1 MG ctr inactive | Scp1 DSF inactive | DNMT1 inh conf inactive | DNMT1 interf inactive | Rpn11 confirm 46 | MMP-2 counter inactive | Thrombin inh inactive
Cc1c(C)c2cc(Cl)c(OCC(=O)NC3CC(C)(C)NC(C)(C)C3)cc2oc1=O	none
CC(=O)c1ccc(S(=O)(=O)Nc2cccc(-n3cnnn3)c2)cc1	STEP inh 96.6, Scp1 inh 76.7, DNMT1 block 99.9 | Scp-1 conf 64.8 | Scp-1 MG ctr inactive | Scp1 DSF inactive | DNMT1 inh conf inactive | DNMT1 interf inactive | STEP conf 99.2
CN1CCN(C(=O)CCN2C(=O)c3ccccc3C2=O)CC1	DNMT1 block 51.2 | DNMT1 inh conf inactive | DNMT1 interf inactive
COCCCC1CCN(Cc2nc(Cc3ccccc3Cl)no2)CC1	none
COc1ccc2cc(C(=O)Nc3ccc(Cl)cc3)sc(=O)c2c1OC	Rpn11 block 187.7, STEP inh 59.3, Scp1 inh 92.1, DNMT1 block 57.0 | Scp-1 conf 65.1 | Scp-1 MG ctr inactive | Scp1 DSF inactive | DNMT1 inh conf inactive | DNMT1 interf inactive | Rpn11 confirm inactive | MMP-2 counter inactive | Thrombin inh inactive | STEP conf inactive
O=c1cc(-c2ccsc2)oc2cc(-c3ccc4c(c3)OCO4)ccc12	STEP inh 46, LMPTP block 68, Scp1 inh 68, DNMT1 block 61 | Scp-1 conf 53 | Scp-1 MG ctr inactive | Scp1 DSF inactive | DNMT1 inh conf inactive | DNMT1 interf inactive | STEP conf inactive
Cc1cc2[nH]c3ccccc3c2c(C)n1	none
CCN(c1ccccc1)S(=O)(=O)c1cc(C(=O)O)ccc1C	STEP inh 94.7, LMPTP block 60.4, Scp1 inh 56.4, DNMT1 block 85.0 | Scp-1 conf 46.3 | Scp-1 MG ctr inactive | Scp1 DSF inactive | DNMT1 inh conf inactive | DNMT1 interf inactive | STEP conf inactive
COCCN1C(=O)C(=O)/C(=C(/O)c2cccc(OC)c2)C1c1ccco1 (stereo unspecified)	Scp1 inh 57, DNMT1 block 75 | Scp-1 conf 56 | Scp-1 MG ctr inactive | Scp1 DSF inactive | DNMT1 inh conf inactive | DNMT1 interf inactive
